Source: ChEMBL document CHEMBL1149162 (J Med Chem, 2004)

Columns and labels:
D(4) dopamine receptor [1] = target: T1, D(4) dopamine receptor (Homo sapiens, UniProt P21917); experiment: Binding affinity against human Dopamine receptor D4 by [3H]-spiperone displacement.
T1 sequence (P21917 whole entry): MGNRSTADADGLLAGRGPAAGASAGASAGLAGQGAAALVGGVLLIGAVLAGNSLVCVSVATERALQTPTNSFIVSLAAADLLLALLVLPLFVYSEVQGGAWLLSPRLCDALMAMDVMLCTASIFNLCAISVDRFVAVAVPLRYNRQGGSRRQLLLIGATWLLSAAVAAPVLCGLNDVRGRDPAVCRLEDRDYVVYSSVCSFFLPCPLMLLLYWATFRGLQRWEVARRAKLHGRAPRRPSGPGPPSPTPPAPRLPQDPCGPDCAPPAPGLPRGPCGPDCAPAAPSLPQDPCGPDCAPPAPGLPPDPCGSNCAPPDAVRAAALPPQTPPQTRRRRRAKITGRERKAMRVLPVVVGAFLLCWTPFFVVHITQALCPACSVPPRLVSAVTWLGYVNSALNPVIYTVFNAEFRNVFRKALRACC

D(4) dopamine receptor [2] = target: T1, D(4) dopamine receptor; experiment: Effective concentration against human Dopamine receptor D4
D(2) dopamine receptor = D(2) dopamine receptor (Homo sapiens, UniProt P14416); experiment: Binding affinity against human Dopamine receptor D2 using [3H]spiperone as radioligand
[3] = target: T2, D(4) dopamine receptor (Homo sapiens) (UniProt P21917); experiment: D4 efficacy against human Dopamine receptor D4 expressed in HEK293 cells; type: functional, cell-based
T2 sequence (whole entry): T1 sequence (P21917 whole entry)

D(4) dopamine receptor [4] = target: T1, D(4) dopamine receptor; experiment: D4 efficacy was measured using recombinant human Dopamine receptor D4 expressed in HEK293 cells; type: cell-based
Summary of the method: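 Human D4.4 co-expressed with Gαq05 in HEK293 cells, seeded at 20 000 cells/well and cultured 2 days. Loaded 1 h at room temperature with 4 μM Fluo-4 and 0.04% Pluronic F-127 in DPBS, then washed. Compound added on FLIPR and calcium fluorescence read for 3 min. EC50 is the concentration giving 50% signal; efficacy is % activation relative to 10 μM dopamine; n ≥ 3.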

[5] = target: T2, D(4) dopamine receptor (Homo sapiens); experiment: D4 efficacy was measured using recombinant human D4 receptor expressed in HEK293 cells; type: functional, cell-based
Summary of the method: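 Human D4.4 coexpressed with Gαq05 in HEK293 cells, plated 20 000 cells/well and cultured 2 days. Cells loaded 1 h at room temperature with 4 μM Fluo-4 plus 0.04% Pluronic F-127 in DPBS, washed four times. Compound added on FLIPR and calcium fluorescence recorded for 3 min. Data normalized to 10 μM dopamine response. EC50 is concentration giving 50% signal. n ≥ 3, ±SEM.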

Sequence of D(2) dopamine receptor (P14416 whole entry): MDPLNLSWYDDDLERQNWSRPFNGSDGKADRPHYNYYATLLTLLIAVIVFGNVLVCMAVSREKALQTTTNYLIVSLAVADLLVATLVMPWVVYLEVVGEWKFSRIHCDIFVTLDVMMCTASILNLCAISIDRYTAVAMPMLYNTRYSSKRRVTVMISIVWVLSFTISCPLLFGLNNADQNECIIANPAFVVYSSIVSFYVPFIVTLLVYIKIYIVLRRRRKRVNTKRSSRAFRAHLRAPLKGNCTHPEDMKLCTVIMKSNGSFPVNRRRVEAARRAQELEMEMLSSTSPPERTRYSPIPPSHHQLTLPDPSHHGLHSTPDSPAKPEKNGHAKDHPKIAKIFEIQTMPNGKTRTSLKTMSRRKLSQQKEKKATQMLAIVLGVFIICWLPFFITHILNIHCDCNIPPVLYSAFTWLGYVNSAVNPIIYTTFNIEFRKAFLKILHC

| EC50 (D(4) dopamine receptor [2]) [µM] | EC50 (D(4) dopamine receptor [4]) [µM] | Compound | Ki (D(4) dopamine receptor [1]) [µM] | Ki (D(2) dopamine receptor) [µM] | Efficacy [3] [%] | Efficacy [5] [%] |
| --- | --- | --- | --- | --- | --- | --- |
| 0.154 |  | Clc1ccc(N2CCN(Cc3cc4ccccn4n3)CC2)cc1 | 0.0027 | 1.31 |  |  |
|  |  | COc1ccc(N2CCN(Cc3nc4ccccc4[nH]3)CC2)cc1 | 0.0204 |  | 4.8 |  |
|  |  | c1cncc(N2CCN(Cc3nc4ccccc4[nH]3)CC2)c1 | 0.376 |  | 24.9 |  |
|  |  | Fc1ccc(N2CCN(Cc3nc4ccccc4[nH]3)CC2)cc1 | 0.0796 |  | 9.9 |  |
| 0.0056 |  | COc1ccccc1N1CCN(Cc2nc3ccccc3[nH]2)CC1 | 0.0043 |  |  |  |
|  |  | c1ccc2[nH]c(CN3CCN(c4ccncc4)CC3)nc2c1 | > 10 |  | 4.8 |  |
|  | 0.0124 | c1ccc(N2CCN(Cc3nc4ccccc4[nH]3)CC2)nc1 [ABT-724] | 0.167 |  |  |  |
| 0.001 |  | Clc1ccccc1N1CCN(Cc2nc3ccccc3[nH]2)CC1 | 0.0085 |  |  |  |
|  |  | Clc1cccc(N2CCN(Cc3nc4ccccc4[nH]3)CC2)c1 | 0.0096 | > 10 |  | 3.8 |
|  |  | Clc1ccc(N2CCN(Cc3nc4ccccc4[nH]3)CC2)cc1 | 0.0148 | > 10 | 4.7 |  |
|  |  | COc1cccc(N2CCN(Cc3nc4ccccc4[nH]3)CC2)c1 | 0.0265 |  | 5 |  |
| 0.0101 |  | c1ccc(N2CCN(Cc3nc4ccccc4[nH]3)CC2)cc1 | 0.052 |  | 37.5 |  |

| Compound | EC50 (D(4) dopamine receptor [2]) [µM] | EC50 (D(4) dopamine receptor [4]) [µM] | Ki (D(4) dopamine receptor [1]) [µM] | Ki (D(2) dopamine receptor) [µM] | Efficacy [3] [%] | Efficacy [5] [%] |
| --- | --- | --- | --- | --- | --- | --- |
| Clc1ccccc1N1CCN(Cc2nc3ccc[nH]c-3n2)CC1 | 10 |  | 0.719 | > 10 |  |  |
